Experimental findings from ChEMBL document CHEMBL1165977, “Novel analogues of Istaroxime, a potent inhibitor of Na(+),K(+)-ATPase: Synthesis, structure-activity relationship and 3D-quantitative structure-activity relationship of derivatives at position 6 on the androstane scaffold” (Bioorg Med Chem, 2010) are described below.

In data set [1] the test system is Cavia porcellus. The experiment in a line: Positive inotropic activity in iv dosed guinea pig atria assessed as concentration required to increase in […]. The data set is classed as functional.
Data set [2] can be described thus: Therapeutic index, ratio of lethal dose to ED80 for inotropic activity in guinea pig. It counts as organism-based, Cavia porcellus. To be noted: in vivo. In short, it runs like this:
(§1)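 Anesthetized guinea pigs with a jugular vein cannula and an intubated trachea for spontaneous respiration. After stabilization, drug was infused iv at 0.16 mL/min until death or for up to 90 min. Vehicle was DMSO diluted in physiological solution to 1% DMSO final. Read-out was +dP/dt_max. ED80 (dose raising +dP/dt_max by 80%) came from the dose–response, and the doses giving maximum inotropy and death were recorded, giving the lethal dose/ED80 ratio.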

Data set [3] can be described thus: Inhibition of dog kidney Na+K+-ATPase assessed as hydrolysis of [32P]ATP. Details: species or system Canis lupus familiaris. The method in brief: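 Dog kidney Na+,K+-ATPase, isolated and purified by the Jørgensen method. Enzyme activity was read as % hydrolysis of 32P-ATP with versus without test compound. IC50 was obtained by nonlinear least-squares curve fitting, as the mean of two or three experiments.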

In data set [4] the test system is Cavia porcellus. The experiment in a line: Positive inotropic activity in guinea pig atria assessed as increase in […] at 0.16 ml/min, iv. The data set is classed as functional.
The species named for data set [5] is Cavia porcellus. As to the kind of experiment: Positive inotropic activity in electrically driven guinea pig atria assessed as maximal concentration required to increase in […]. It counts as functional.
The test system of data set [6] is Cavia porcellus. As to the kind of experiment: Toxicity in guinea pig assessed as death at 0.16 ml/min, iv up to 90 mins. To be noted: in vivo, 1.5 h. It counts as organism-based. In short, it runs like this:
as §1

On to `C[C@]12CC/C(=N\OCCN)C[C@@H]1[C@@H](CCO)C[C@@H]1[C@@H]2CC[C@]2(C)C(=O)CC[C@@H]12.Cl`, for which the ED80 in the data set on Cavia porcellus [1] stood at 2.5 µM/g. Moreover, in data set [2], the selectivity ratio is 23. Also, the 50% inhibitory concentration (IC50) (in general, the concentration that gives 50% inhibition) in data set [3] was determined as 0.32 µM. Moreover, the Emax (commonly the maximal effect, on the per cent scale that the assay sets) in the data set with Cavia porcellus [4] is 238%. In addition, in the data set listed under Cavia porcellus [5], the Activity was 17 µM/g.
In the same order, the values of `C[C@]12CC/C(=N\OCCN)C[C@@H]1[C@@H](O[N+](=O)[O-])C[C@@H]1[C@@H]2CC[C@]2(C)C(=O)CC[C@@H]12.O=C(O)/C=C/C(=O)O` are 3.6 µM/g, 8, 0.33 µM, 172% and 9.8 µM/g.
`C[C@]12CC/C(=N\O[C@@H]3CCNC3)C[C@@H]1/C(=N/O)C[C@@H]1[C@@H]2CC[C@]2(C)C(=O)CC[C@@H]12.Cl`: the Activity entry in the data set with Cavia porcellus [6] is “Non-toxic”; in the data set listed under Cavia porcellus [5] it was 4.3 µM/g. In addition, the ED80 in the data set on Cavia porcellus [1] is 1.5 µM/g. Also, in data set [3], the half-inhibitory concentration (IC50) worked out at 0.016 µM. The Emax in the data set on Cavia porcellus [4] was determined as 144%.
In the same order, the values of `C[C@]12CC/C(=N\O[C@@H]3CCNC3)C[C@@H]1[C@@H](CCO)C[C@@H]1[C@@H]2CC[C@]2(C)C(=O)CC[C@@H]12.Cl` are “Non-toxic”, 5.1 µM/g, 1.9 µM/g, 0.058 µM and 183%.
In the same order, the values of `C[C@]12CC/C(=N\O[C@@H]3CCNC3)C[C@@H]1[C@@H](C(N)=O)C[C@@H]1[C@@H]2CC[C@]2(C)C(=O)CC[C@@H]12.Cl` are “Non-toxic”, 8.8 µM/g, 2.2 µM/g, 0.14 µM and 109%.
Consider `CNCCCO/N=C1\CC[C@@]2(C)[C@H](C1)[C@@H](CO)C[C@@H]1[C@@H]2CC[C@]2(C)C(=O)CC[C@@H]12.Cl`, for which, in the data set on Cavia porcellus [1], the ED80 is 1.5 µM/g. Moreover, in data set [2], the selectivity ratio stood at 28. For the same compound, the concentration for half-maximal inhibition (IC50) in data set [3] is 0.69 µM. For the same compound, the maximal effect (Emax) in the data set with Cavia porcellus [4] came to 263%. Further, the Activity in the data set filed under Cavia porcellus [5] stood at 9 µM/g.
Regarding `CNCCCO/N=C1\CC[C@@]2(C)[C@H](C1)[C@@H](C)C[C@@H]1[C@@H]2CC[C@]2(C)C(=O)CC[C@@H]12.Cl`, the results for the Activity entry in the data set with Cavia porcellus [6] and in the data set filed under Cavia porcellus [5] were “Non-toxic” and 18 µM/g, respectively. Moreover, the ED80 in the data set with Cavia porcellus [1] is 8.1 µM/g. For the same compound, the IC50 in data set [3] stood at 0.91 µM. Further, in the data set on Cavia porcellus [4], the Emax is 213%.
In the case of `CO[C@H]1C[C@@H]2[C@H](CC[C@]3(C)C(=O)CC[C@@H]23)[C@@]2(C)CC/C(=N\OCCN)C[C@H]12.Cl`, the ED80 with Cavia porcellus [1] turned out to be 4.3 µM/g. The selectivity ratio in data set [2] was 9. Moreover, in data set [3], the IC50 came to 0.71 µM. Moreover, the Emax in the data set on Cavia porcellus [4] is 167%. The Activity in the data set filed under Cavia porcellus [5] came out at 18 µM/g.
`C[C@H]1C[C@@H]2[C@H](CC[C@]3(C)C(=O)CC[C@@H]23)[C@@]2(C)CC/C(=N\OCCN)C[C@H]12.Cl`: the Activity result with Cavia porcellus [6] is “Non-toxic”; in the data set listed under Cavia porcellus [5] it was 5.8 µM/g. Moreover, in the data set with Cavia porcellus [1], the ED80 is 3.1 µM/g. Also, the concentration for half-maximal inhibition (IC50) in data set [3] stood at 0.3 µM. In addition, the Emax in the data set on Cavia porcellus [4] stood at 203%.
For the compound `C#C[C@H]1C[C@@H]2[C@H](CC[C@]3(C)C(=O)CC[C@@H]23)[C@@]2(C)CC/C(=N\OCCN)C[C@H]12.Cl`, the figures for the Activity result in the data set on Cavia porcellus [6] and in the data set listed under Cavia porcellus [5] were “Non-toxic” and 9.9 µM/g, respectively. In the data set with Cavia porcellus [1], the ED80 worked out at 4.6 µM/g. The IC50 in data set [3] came to 0.2 µM. Moreover, the Emax with Cavia porcellus [4] was determined as 163%.
Taken in the same sequence, the figures for `COC(=O)[C@H]1C[C@@H]2[C@H](CC[C@]3(C)C(=O)CC[C@@H]23)[C@@]2(C)CC/C(=N\O[C@@H]3CCNC3)C[C@H]12.Cl` were “Non-toxic”, 23 µM/g, 11 µM/g, 0.16 µM and 164%.
In the same order, the values of `CO/N=C1\C[C@@H]2[C@H](CC[C@]3(C)C(=O)CC[C@@H]23)[C@@]2(C)CC/C(=N\OCCN)C[C@H]12.Cl` are “Non-toxic”, 5.8 µM/g, 2.4 µM/g, 0.017 µM and 183%.
In the case of `C[C@]12CC/C(=N\OCCN)C[C@@H]1/C(=N/O)C[C@@H]1[C@@H]2CC[C@]2(C)C(=O)CC[C@@H]12.Cl`, the ED80 in the data set on Cavia porcellus [1] is 0.84 µM/g. Also, in data set [2], the selectivity ratio worked out at 11. Moreover, the concentration for half-maximal inhibition (IC50) in data set [3] was determined as 0.024 µM. In the data set with Cavia porcellus [4], the maximum response (Emax) worked out at 180%. In the data set listed under Cavia porcellus [5], the Activity worked out at 4.3 µM/g.
Regarding `C[C@]12CC/C(=N\OCCN)C[C@@H]1[C@@H](CO)C[C@@H]1[C@@H]2CC[C@]2(C)C(=O)CC[C@@H]12.Cl`, the Activity result with Cavia porcellus [6] is “Non-toxic”; in the data set filed under Cavia porcellus [5], 7.4 µM/g. Besides, the ED80 with Cavia porcellus [1] stood at 1.8 µM/g. In addition, the 50% inhibitory concentration (IC50) in data set [3] is 0.18 µM. Further, the maximal effect (Emax) in the data set with Cavia porcellus [4] was found to be 166%.
Taken in the same sequence, the figures for `C#C[C@H]1C[C@@H]2[C@H](CC[C@]3(C)C(=O)CC[C@@H]23)[C@@]2(C)CC/C(=N\O[C@@H]3CCNC3)C[C@H]12.Cl` were “Non-toxic”, 6 µM/g, 3.7 µM/g, 0.11 µM and 147%.
Taken in the same sequence, the figures for `C[C@]12CC/C(=N\O[C@@H]3CCNC3)C[C@@H]1C(=C(F)F)C[C@@H]1[C@@H]2CC[C@]2(C)C(=O)CC[C@@H]12.Cl` were “Non-toxic”, 18 µM/g, 6.7 µM/g, 0.021 µM and 244%.
As to `COC[C@H]1C[C@@H]2[C@H](CC[C@]3(C)C(=O)CC[C@@H]23)[C@@]2(C)CC/C(=N\O[C@@H]3CCNC3)C[C@H]12.O=C(O)/C=C/C(=O)O`, the Activity entry in the data set on Cavia porcellus [6] was “Non-toxic”; in the data set filed under Cavia porcellus [5] it was 12 µM/g. The ED80 in the data set on Cavia porcellus [1] stood at 6.8 µM/g. Moreover, in data set [3], the IC50 is 0.32 µM. For the same compound, the maximum response (Emax) with Cavia porcellus [4] worked out at 201%.
Regarding `CNCCCO/N=C1\CC[C@@]2(C)[C@H](C1)/C(=N/O)C[C@@H]1[C@@H]2CC[C@]2(C)C(=O)CC[C@@H]12.Cl`, the Activity entry was “Non-toxic” with Cavia porcellus [6] and 15 µM/g in the data set listed under Cavia porcellus [5]. Moreover, the ED80 with Cavia porcellus [1] was found to be 7.1 µM/g. The concentration for half-maximal inhibition (IC50) in data set [3] amounted to 0.2 µM. Besides, the Emax in the data set on Cavia porcellus [4] was determined as 158%.
Take `C[C@]12CC/C(=N\OCCN)C[C@@H]1[C@@H](NC=O)C[C@@H]1[C@@H]2CC[C@]2(C)C(=O)CC[C@@H]12.O=C(O)/C=C/C(=O)O`: the ED80 with Cavia porcellus [1] is 2 µM/g. In addition, in data set [2], the selectivity ratio is 33. Moreover, the IC50 in data set [3] came out at 0.16 µM. For the same compound, the Emax in the data set with Cavia porcellus [4] came out at 174%. Further, in the data set listed under Cavia porcellus [5], the Activity was 27 µM/g.
In the same order, the values of `C[C@]12CC/C(=N\O[C@@H]3CCNC3)C[C@@H]1[C@@H](NC=O)C[C@@H]1[C@@H]2CC[C@]2(C)C(=O)CC[C@@H]12.Cl` are 1.6 µM/g, 11, 0.041 µM, 142% and 6 µM/g.
